Compound activity from PubChem BioAssay.
The list is not random: actives were taken first. Their share in the collection is about 1.6%.
TNF death inh = blocks TNF-alpha induced death of Jurkat FADD-/- cells; Jurkat FADD-/- TNF necroptosis rescue, ATP luminescence, 24 h; 0 = TNF only, 100 = no-TNF cells; activation (protection from cell death), % at 10 µM; hit rate 0.068% among 220,000; AID 463075;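 active means activation, meaning protection from cell death, of at least 50% relative to plate controls; inactive means activation below 50%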;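 further: necroptosis triggered by 40 ng/mL TNF-alpha added together with compound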
Wee1 degr inh = inhibitors of human Wee1 degradation. HeLa Luc-Wee1K328M stability, luciferase luminescence; 100% = proteasome inhibitor MG132 effect. AID 1321. hit rate 1.2% among 220,000. reporter increase, % at 5 µM. P30291;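 active means activation above the mean of all tested compounds plus 3 SD, set per screening run, cut at about 8.8% in these data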;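 further: cells exposed to compound for 20 h before luminescence read; 0% = DMSO alone and 100% = MG132 at 30 µM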
Pf gametocyte = inhibitors of late stage P. falciparum gametocyte viability | P. falciparum stage V gametocytes, ATP luminescence, 24 h | inhibition, % at 10.9 µM | hit rate 0.065% among 150,000 | AID 743093;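 active means inhibition above the mean plus 3 SD of compounds within the control limits, set per campaign, cut at about 38% in these data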;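 further: 0% = DMSO wells and 100% = medium only without gametocytes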
zVAD death inh = blocks zVAD induced death of L929 cells; L929 zVAD necroptosis rescue, ATP luminescence, 24 h; with zVAD 60 µM; viability rescue, % at 10 µM; hit rate 0.38% among 220,000;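 active means activation, scaled between plate controls, above about 75%, limit read from the data; inactive means activation under that limit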;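 further: 0% = zVAD with DMSO and 100% = DMSO alone without zVAD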
Mdm2 ligase inh = Mdm2 E3 ligase (human) inhibition; AID 1230; cell-based MDM2 ubiquitination luciferase reporter, 2 h; 0 = plate control, 100 = twice control, blank-subtracted; Q00987; hit rate 0.11% among 210,000; signal enhancement, % at 5 µM;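 active means signal enhancement of 30% or more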;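 further: luminescence tracks abundance of the self-degrading MDM2-luciferase fusion protein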
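Test system: mammalian cells stably expressing self-ubiquitinating, self-degrading MDM2 E3–luciferase fusion; Amount: 2000 cells in each well; Medium: DMEM; Schedule: 4 h settle plus 2 h compound, 37 °C; Technique: SteadyLite luciferase luminescence after 15 min room-temperature reagent incubation; Benchmarks: plate control and blank wells.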
Active calls of the source: *.

For CCOC(=O)c1nn(-c2ccc(F)cc2)c2nc(CC(C)C)c(C#N)c(=O)n12 the results were TNF death inh -1, Wee1 degr inh 3, Pf gametocyte 13, zVAD death inh -1 and Mdm2 ligase inh 35*.
For CN1CCN(C(=O)c2ccccc2NC(=O)Cc2ccccc2)CC1 the results were TNF death inh 0, Wee1 degr inh 10*, Pf gametocyte -5, zVAD death inh 0 and Mdm2 ligase inh 18.
`CC(C)c1ccc(O)c(NC(=O)c2cncc(Br)c2)c1` gave TNF death inh 67*, Wee1 degr inh -3, Pf gametocyte -20, zVAD death inh 0 and Mdm2 ligase inh -9.
For O=C1N(Cc2cccc(Cl)c2)C[C@@H]2C[C@@H](c3ccccn3)N3CCC[C@@]123 the results were TNF death inh 0, Wee1 degr inh 9.4*, Pf gametocyte -2, zVAD death inh 0 and Mdm2 ligase inh -22.
`COc1cc(CNc2ccc3[nH]c(=O)[nH]c3c2)ccc1OCc1ccccc1F` gave Pf gametocyte -13.
CCCN=C(C)C1=C(O)c2ccccc2C1=O was read as TNF death inh 1, Wee1 degr inh 9.1*, Pf gametocyte -4 and Mdm2 ligase inh -9.
`Cc1ccc(N2CCN(c3ccc(NCc4nc5ccccc5n4C)cc3)CC2)cc1` gave TNF death inh 2, Wee1 degr inh -2, Pf gametocyte -14, zVAD death inh 1 and Mdm2 ligase inh 5.
Screening CN(C(=S)Oc1ccc(C(=O)Nc2ccccc2)cc1)c1ccccc1 returned TNF death inh 4, Wee1 degr inh -1, Pf gametocyte -21, zVAD death inh 1 and Mdm2 ligase inh -5.
Screening COc1cccc2cc(C(C)OC(=O)Nc3ccc(C)cc3)oc12 (centres undefined) returned TNF death inh 1, Wee1 degr inh 9.1*, Pf gametocyte 14, zVAD death inh 0 and Mdm2 ligase inh -10.
For CCOC(=O)N1CCC(NS(=O)(=O)c2ccc3c(c2)CCN3C(C)=O)CC1 the results were TNF death inh -2, Wee1 degr inh 2, Pf gametocyte -3, zVAD death inh -1 and Mdm2 ligase inh -11.
For COc1cc(/C=N/Nc2cc(C)nc(NS(=O)(=O)c3ccccc3)n2)ccc1O the results were TNF death inh -8, Wee1 degr inh 10*, Pf gametocyte 7, zVAD death inh -1 and Mdm2 ligase inh -10.
For Cc1cc(SCC(=O)N/N=C/c2ccc(O)c(O)c2O)c(C)cc1Br the results were TNF death inh -12, Wee1 degr inh 3, Pf gametocyte 39*, zVAD death inh 1 and Mdm2 ligase inh 2.
Screening COc1ccc(N=Nc2nc3ccc(Br)cc3n2C)cc1 returned TNF death inh -10, Wee1 degr inh 9.9*, zVAD death inh 0 and Mdm2 ligase inh -33.
For O=C(c1ccc(Cl)cc1)C1C2C(=O)N(c3ccccc3)C(=O)C2C2CCCN21 (centres undefined) the results were TNF death inh -5, Wee1 degr inh 0, zVAD death inh 0 and Mdm2 ligase inh -23.
For CC(OC(=O)CCc1nc2ccccc2[nH]c1=O)c1ccccc1 (centres undefined) the results were TNF death inh -1, Wee1 degr inh 11*, Pf gametocyte -12, zVAD death inh 0 and Mdm2 ligase inh 0.
For CC(=O)Nc1ccc(S(=O)(=O)N2CCN(C)CC2)cc1 the results were TNF death inh 1, Wee1 degr inh -1, Pf gametocyte 9, zVAD death inh 0 and Mdm2 ligase inh -36.
`O=C(Nc1cccs1)Nc1ccc(F)cc1F` gave TNF death inh 5, Wee1 degr inh 9.0*, Pf gametocyte 1, zVAD death inh 1 and Mdm2 ligase inh 6.
For O=C(C1CCN(c2nnc(-n3cccc3)s2)CC1)N1CCN(Cc2ccc3c(c2)OCO3)CC1 the results were TNF death inh -5, Wee1 degr inh 0, zVAD death inh 1 and Mdm2 ligase inh -37.
O=C(/C=C/c1cccc([N+](=O)[O-])c1)n1cnc2ccccc21 was read as TNF death inh 9, Wee1 degr inh 1, Pf gametocyte 7, zVAD death inh -2 and Mdm2 ligase inh 49*.
`COc1ccc(C=C2c3ccccc3C(=O)c3ccccc32)c(OC)c1` gave TNF death inh -19, Wee1 degr inh 0, Pf gametocyte -1, zVAD death inh -1 and Mdm2 ligase inh 3.
Cc1c(C(=O)NCC2COc3ccccc3O2)oc2ccc(S(=O)(=O)N3CCOCC3)cc12 (centres undefined) was read as TNF death inh -4, Wee1 degr inh 9.1*, zVAD death inh 2 and Mdm2 ligase inh -19.
